Experimental findings from ChEMBL document CHEMBL3396947, “Synthesis and biological evaluation of phosphoramidate prodrugs of two analogues of 2-deoxy-d-ribose-1-phosphate directed to the discovery of two carbasugars as new potential anti-HIV leads” (Bioorg Med Chem, 2015) are described below.

Series [1] relates to Human immunodeficiency virus 1. In words: Antiviral activity against HIV1 3B infected in human CEM cells assessed as reduction of virus-induced cytopathogenicity after 4 to 5 days by trypan blue dye exclusion method. Format: functional, organism-based. The conditions noted are these: Human immunodeficiency virus 1, 3B, CCRF-CEM. A general note: Cytopathic effects are the visible damage that an infection or toxin causes in cultured cells.

Series [2] deals with Human immunodeficiency virus 2. The series can be described thus: Antiviral activity against HIV2 ROD infected in human CEM cells assessed as reduction of virus-induced cytopathogenicity after 4 to 5 days by trypan blue dye exclusion method. The format is functional, organism-based. The following applies: Human immunodeficiency virus 2, ISOLATE ROD, CCRF-CEM.
The subject of series [3] is Human immunodeficiency virus 2. In words: Antiviral activity against HIV2 ROD infected in human TK-deficient CEM cells assessed as reduction of virus-induced cytopathogenicity after 4 to 5 days by trypan blue dye exclusion method. The format is functional, organism-based. The conditions noted are these: Human immunodeficiency virus 2, ISOLATE ROD, CCRF-CEM.
A further series concerns CCRF-CEM. In words: (§1) Cytotoxicity against human CEM cells after 72 hrs by coulter counter analysis. The format is cell-based. The conditions noted are these: 72 h; for CC50: human, ccrf-cem; for IC50: Homo sapiens, CCRF-CEM. In a few lines: (§2)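 Tumour cells, (5–7.5) × 10⁴ per well, were grown with graded compound amounts at 37 °C in humidified CO₂. Growth time was 48 h for L1210, 72 h for CEM and 96 h for HeLa. Cells were then counted with a Coulter counter. IC50 was the concentration reducing cell proliferation by 50%.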

Series [4] in a line: as §1. Format: cell-based, CCRF-CEM. The conditions noted are these: human, CEM cells (CCRF-CEM). In a few lines: as §2
Series [5] can be described thus: Prodrug activation assessed as carboxypeptidase Y (unknown origin)-mediated drug metabolism after 13 hrs by 31P-NMR analysis. The format is ADME, Homo sapiens. The method, boiled down: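 The substrate was dissolved in acetone-d6 and mixed with Trizma buffer (pH 7.6) for the carboxypeptidase Y incubation.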
Series [6] deals with Human immunodeficiency virus 1. The series can be described thus: Antiviral activity against HIV1 NL4.3 infected in human MT4 cells assessed as reduction of virus-induced cytopathogenicity after 4 to 5 days by trypan blue dye exclusion method. Format: functional, organism-based. The conditions noted are these: Human immunodeficiency virus 1, NL4.3, MT4. In a few lines:
(§3)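 MT-4 cells (~3 × 10⁵ cells/mL) were infected with 100 CCID50/mL of HIV and cultured with compound dilutions for 4–5 days at 37 °C in humidified CO₂. Viable cells were counted by trypan blue dye exclusion. EC50 was the concentration giving 50% inhibition of the HIV-induced cytopathic effect.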

Series [7] deals with Human immunodeficiency virus 2. The series can be described thus: Antiviral activity against HIV2 ROD infected in human MT4 cells assessed as reduction of virus-induced cytopathogenicity after 4 to 5 days by trypan blue dye exclusion method. Format: functional, organism-based. The conditions noted are these: Human immunodeficiency virus 2, ISOLATE ROD. The method, boiled down: as §3

The test system of a further series is MT4. In words: Cytotoxicity against human MT4 cells after 4 to 5 days by trypan blue dye exclusion method. The format is cell-based.
The test system of the next series is L1210. In words: Cytotoxicity against mouse L1210 cells after 48 hrs by coulter counter analysis. Format: cell-based. The following applies: L1210, 48 h. The method, boiled down:
as §2

For the next series, the system named is HeLa. The series can be described thus: Cytotoxicity against human HeLa cells after 96 hrs by coulter counter analysis. The format is cell-based. The method, boiled down: as §2
Another series has as its system Human alphaherpesvirus 1. In words: Antiviral activity against HSV1 infected in HEL cells at 100 uM. Format: functional, organism-based.
In another series the test system is Human alphaherpesvirus 2. The series can be described thus: Antiviral activity against HSV2 infected in HEL cells at 100 uM. The format is functional, organism-based.
The subject of a further series is Vaccinia virus. In words: Antiviral activity against Vaccinia virus infected in HEL cells at 100 uM. Format: functional, organism-based. The following applies: Orthopoxvirus vaccinia.
For series [8], the system named is Vesicular stomatitis virus. The series can be described thus: Antiviral activity against Vesicular stomatitis virus infected in human HeLa cells at 100 uM. Format: functional, organism-based.
The subject of a further series is Coxsackievirus. In words: Antiviral activity against Coxsackievirus B4 infected in human HeLa cells at 100 uM. Format: functional, organism-based.
A further series deals with Human orthopneumovirus. The series can be described thus: Antiviral activity against Respiratory syncytial virus infected in human HeLa cells at 100 uM. Format: functional, organism-based.
A further series deals with Human respirovirus 3. In words: Antiviral activity against Parainfluenza virus 3 infected in African green monkey Vero cells at 100 uM. Format: functional, organism-based.
Series [9] relates to Mammalian orthoreovirus 1. In words: Antiviral activity against Reovirus-1 infected in African green monkey Vero cells at 100 uM. The format is functional, cell-based.
The test system of the next series is Sindbis virus. In words: Antiviral activity against Sindbis virus infected in African green monkey Vero cells at 100 uM. Format: functional, organism-based.
In a further series the test system is Punta Toro virus. In words: Antiviral activity against Punta Toro virus infected in African green monkey Vero cells at 100 uM. The format is functional, organism-based.
For series [10], the system named is Influenza A virus. In words: Antiviral activity against Influenza A virus H1N1 infected in MDCK cells at 100 uM. The format is functional, organism-based.
In series [11] the test system is Influenza A virus. The series can be described thus: Antiviral activity against Influenza A virus H3N2 infected in MDCK cells at 100 uM. Format: functional, organism-based.
The next series deals with Feline coronavirus. The series can be described thus: Antiviral activity against Feline coronavirus infected in CRFK cells at 100 uM. The format is functional, organism-based.
The test system of another series is Felid alphaherpesvirus 1. In words: Antiviral activity against Feline herpesvirus infected in CRFK cells at 100 uM. Format: functional, organism-based.
In series [12] the target is Human immunodeficiency virus type 1 reverse transcriptase (Human immunodeficiency virus 1) (UniProt Q72547). The series can be described thus: Activity at HIV reverse transcriptase.

SMILES strings stand for the structures. The source made the active and inactive calls. The rule behind the calls is not given here.

A word on the EC50: it is the concentration needed to bring the measured effect to its halfway point. The CC50 is the concentration at which the toxic effect on the cells reaches its halfway point. One may read the IC50 as the concentration needed to halve the response being measured.

Regarding `C[C@H](NP(=O)(Oc1ccccc1)OC1C[C@H](CO)[C@@H](O)C1)C(=O)OC1CCCCC1` (mixture of isomers), the EC50 in series [1] was more than 250 µM; in series [2], more than 250 µM; in series [3], 250 µM. In addition, in the series with CCRF-CEM, the CC50 is more than 250 µM.
In the case of `O=C(OCc1ccccc1)OC[C@H]1CC(O)C[C@@H]1OC(=O)OCc1ccccc1` (some centres not stated), the EC50 in [1] and in series [2] was more than 50 µM in each case. Also, the midpoint of cytotoxicity in series [4], the CC50 at 72 h, lay at 110 µM.
For the molecule `C[C@H](NP(=O)(Oc1cccc2ccccc12)OC1C[C@H](CO)[C@@H](O)C1)C(=O)OC1CCCCC1` (mixture of isomers), the EC50 was more than 50 µM in series [1], more than 50 µM in series [2] and 50 µM in [3]. Besides, in the series on CCRF-CEM, the CC50 is more than 250 µM. For the same molecule, in [5], the Stability entry was “Stable”.
Consider `C[C@H](NP(=O)(Oc1ccccc1)OC1C[C@H](CO)[C@@H](O)C1)C(=O)OC(C)(C)C` (mixture of isomers), for which the values for the concentration giving a half-maximal response (EC50) in series [1], in series [2] and in [3] were more than 250 µM, more than 250 µM and 250 µM, respectively. The same molecule returned a CC50 with CCRF-CEM of more than 250 µM.
For `OC[C@H]1CC(O)C[C@@H]1O` (some centres not stated), the EC50 in series [1] and in series [2] was more than 250 µM each time. This molecule returned a CC50 with CCRF-CEM of more than 250 µM.
With `OC[C@H]1[C@H](O)CC[C@@H]1O`, the EC50 in series [1] turned out to be 3.8 µM; in series [2], 12 µM; in [6], 6.7 µM; in series [7] it was 7.5 µM. The IC50 in the series with CCRF-CEM was not below 250 µM; with L1210 it was 55 µM; with HeLa it was 175 µM. Also, the CC50 is more than 250 µM in the series on CCRF-CEM and 90 µM in the series with MT4. In addition, the result (in the series with Human alphaherpesvirus 1; with Human alphaherpesvirus 2; in the series on Vaccinia virus; in [8]; in the series on Coxsackievirus; in the series with Human orthopneumovirus) was inactive. Moreover, the outcome (in the series with Human respirovirus 3; in [9]; in the series on Sindbis virus; in the series on Punta Toro virus; in the series with Influenza A virus [10]; in the series with Influenza A virus [11]) was inactive. The result (in the series on Feline coronavirus; in the series with Felid alphaherpesvirus 1; in series [12]) was inactive.
On to `COC(=O)[C@@H](NP(=O)(Oc1ccccc1)OC1C[C@H](CO)[C@@H](O)C1)C(C)C` (mixture of isomers), for which the EC50 is more than 250 µM in [1], more than 250 µM in [2] and 250 µM in series [3]. In the series with CCRF-CEM, this molecule yielded a CC50 of more than 250 µM.
With `CCCCCOC(=O)[C@H](C)NP(=O)(Oc1ccccc1)O[C@@H]1CC[C@H](O)[C@H]1CO` (some centres not stated), the IC50 in the series on CCRF-CEM turned out to be 106 µM; in the series with L1210, 116 µM; with HeLa, 166 µM. Also, the EC50 was more than 250 µM in series [6] and 145 µM in series [7]. In the series on MT4, this molecule displayed a CC50 of more than 250 µM.
As for `COC(=O)[C@H](C)NP(=O)(Oc1ccccc1)OC1C[C@H](CO)[C@@H](O)C1` (mixture of isomers), the concentration for a half-maximal effect (EC50) in series [1] was more than 250 µM; in series [2], more than 250 µM; in series [3] it was 250 µM. The same molecule displayed a CC50 in the series with CCRF-CEM of more than 250 µM.
On to `C[C@H](NP(=O)(Oc1cccc2ccccc12)O[C@@H]1CC[C@H](O)[C@H]1CO)C(=O)OCC(C)(C)C` (some centres not stated), for which the half-inhibitory concentration (IC50) turned out to be 64 µM in the series with CCRF-CEM, 70 µM with L1210 and 94 µM in the series with HeLa. In addition, the EC50 in [6] and in series [7] was more than 50 µM each time. The same molecule showed a CC50 in the series on MT4 of 112 µM.
Take `O=C(OCc1ccccc1)OC[C@H]1[C@H](O)CC[C@@H]1OC(=O)OCc1ccccc1`: the EC50 in series [1] was 2.1 µM; in [2], 5.4 µM. In series [4], this molecule showed a CC50 at 72 h of 94 µM. Further, the outcome in [12] was inactive.
